Assays:
[1] = target: Sodium-dependent dopamine transporter (Rattus norvegicus, UniProt P23977); assay: Binding affinity against Dopamine transporter using [125]RTI-55
[2] = target: T1, Muscarinic acetylcholine receptor M1 (Rattus norvegicus, UniProt P08482); assay: Binding affinity against Muscarinic receptor from rat brain membranes using [3H]pirenzepine
T1 sequence (P08482 whole entry): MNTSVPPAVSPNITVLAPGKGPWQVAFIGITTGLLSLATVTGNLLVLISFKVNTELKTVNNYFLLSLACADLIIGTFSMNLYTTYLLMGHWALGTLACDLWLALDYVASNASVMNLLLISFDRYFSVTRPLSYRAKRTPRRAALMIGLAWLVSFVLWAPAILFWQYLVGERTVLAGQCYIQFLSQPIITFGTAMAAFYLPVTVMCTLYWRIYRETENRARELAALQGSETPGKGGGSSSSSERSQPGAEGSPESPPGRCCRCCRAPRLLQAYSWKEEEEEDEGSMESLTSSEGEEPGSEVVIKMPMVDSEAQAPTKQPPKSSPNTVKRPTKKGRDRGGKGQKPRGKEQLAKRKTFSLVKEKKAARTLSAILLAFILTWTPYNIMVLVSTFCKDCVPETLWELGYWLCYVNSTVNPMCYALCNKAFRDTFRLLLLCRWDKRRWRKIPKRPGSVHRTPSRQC
Procedure, shortened: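 Male Sprague-Dawley rat brain P2 membranes (without cerebellum and brainstem), 300 μg protein, with 5 nM [3H]pirenzepine and 5 mM MgCl2 in 50 mM Tris-HCl pH 7.4, for 60 min at 37 °C. Nonspecific binding was defined with 10 μM QNB. Nine ligand concentrations (1 nM-10 μM or 10 nM-100 μM) were tested.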

[3] = organism: Rattus norvegicus; assay: Inhibition of Dopamine reuptake from rat caudate using [3H]DA; type: functional
Procedure, shortened: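 Rat caudate synaptosomes were prepared by homogenization in ice-cold 10% sucrose, and the 1000g supernatant was used. Incubation was with 2 nM [3H]DA (final) in Krebs-phosphate buffer pH 7.4 containing ascorbic acid (1 mg/mL) and pargyline (50 μM), for 20 min at 25 °C. Nonspecific uptake was defined with 1 μM of a DAT inhibitor. Filtration was followed by counting of retained tritium.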

[4] = target: Sodium-dependent serotonin transporter (Rattus norvegicus, UniProt P31652); assay: Binding affinity against serotonin transporter using [125]RTI-55
[5] = target: Monoamine transporters; serotonin & dopamine (Rattus norvegicus) (UniProt P31652+P23977); assay: Ratio of binding affinity against Dopamine to that of serotonin transporter; type: protein assay
[6] = organism: Rattus norvegicus; assay: Inhibition of 5-HT reuptake from whole rat brain minus cerebellum using [3H]5-HT

Sequence of Monoamine transporters; serotonin & dopamine (Rattus norvegicus) (P23977 whole entry, looked up): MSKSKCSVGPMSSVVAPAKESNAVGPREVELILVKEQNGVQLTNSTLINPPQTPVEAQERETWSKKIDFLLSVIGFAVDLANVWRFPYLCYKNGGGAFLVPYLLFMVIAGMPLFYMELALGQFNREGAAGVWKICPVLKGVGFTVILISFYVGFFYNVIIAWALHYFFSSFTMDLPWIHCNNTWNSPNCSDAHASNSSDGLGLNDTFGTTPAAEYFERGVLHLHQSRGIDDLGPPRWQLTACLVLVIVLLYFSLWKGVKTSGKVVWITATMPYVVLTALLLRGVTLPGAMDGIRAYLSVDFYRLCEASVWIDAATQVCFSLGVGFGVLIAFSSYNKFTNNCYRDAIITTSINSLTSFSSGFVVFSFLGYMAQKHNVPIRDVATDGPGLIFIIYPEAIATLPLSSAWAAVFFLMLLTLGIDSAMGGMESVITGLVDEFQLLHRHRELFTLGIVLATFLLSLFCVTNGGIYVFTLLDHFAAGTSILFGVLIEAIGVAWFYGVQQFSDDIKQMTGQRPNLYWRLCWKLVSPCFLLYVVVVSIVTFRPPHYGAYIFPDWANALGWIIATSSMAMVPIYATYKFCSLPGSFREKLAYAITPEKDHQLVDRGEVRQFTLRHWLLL
Sequence of Monoamine transporters; serotonin & dopamine (Rattus norvegicus) (P31652 whole entry, looked up): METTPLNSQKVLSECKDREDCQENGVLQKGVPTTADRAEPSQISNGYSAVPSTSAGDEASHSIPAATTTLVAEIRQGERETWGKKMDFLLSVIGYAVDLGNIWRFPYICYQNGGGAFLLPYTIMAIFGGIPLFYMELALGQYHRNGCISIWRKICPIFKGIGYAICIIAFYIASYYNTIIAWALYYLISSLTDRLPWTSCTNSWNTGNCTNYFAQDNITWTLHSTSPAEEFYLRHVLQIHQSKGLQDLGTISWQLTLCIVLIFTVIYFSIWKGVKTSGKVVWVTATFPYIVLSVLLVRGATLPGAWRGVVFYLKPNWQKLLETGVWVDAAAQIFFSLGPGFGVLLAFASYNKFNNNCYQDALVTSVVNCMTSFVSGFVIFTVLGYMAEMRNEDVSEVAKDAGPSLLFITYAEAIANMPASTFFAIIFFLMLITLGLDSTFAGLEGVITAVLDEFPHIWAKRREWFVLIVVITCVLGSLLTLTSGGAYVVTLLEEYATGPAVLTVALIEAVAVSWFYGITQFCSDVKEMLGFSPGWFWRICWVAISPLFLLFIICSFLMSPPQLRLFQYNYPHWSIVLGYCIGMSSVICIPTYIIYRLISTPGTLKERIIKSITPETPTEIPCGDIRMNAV
Sequence of Sodium-dependent dopamine transporter (P23977 whole entry): as the sequence (P23977 whole entry, looked up) above
Sequence of Sodium-dependent serotonin transporter (P31652 whole entry): as the sequence (P31652 whole entry, looked up) above

SMILES	Ki [1] [µM]	Ki [2] [nM]	Ki [3] [nM]	Ki [4] [µM]	Ratio [5]	Ki [6] [µM]
CN1[C@@H]2CC[C@H]1C[C@@H](CC(=O)NC(c1ccccc1)c1ccccc1)C2	30	1200	7900	120	4	100
CN1C2CCC1CC(=CCOC(c1ccccc1)c1ccccc1)C2		94	190	8.3	64	8.1
CN1C2CCC1CC(=CC(=O)NC(c1ccc(F)cc1)c1ccc(F)cc1)C2		2500	240	19	38	17
CN1C2CCC1CC(=CC(=O)NC(c1ccccc1)c1ccccc1)C2	2.3	1700	880	78	34	60
CN1C2CCC1CC(=CCOC(c1ccc(F)cc1)c1ccc(F)cc1)C2	19	200	35	3.6	189	5
CN1C2CCC1CC(CCOC(c1ccc(F)cc1)c1ccc(F)cc1)C2 (stereo not drawn)	52	130	80	4.1	79	
c1ccc(CCCN2CCN(CCOC(c3ccccc3)c3ccccc3)CC2)cc1			3.7			0.29
CN1[C@@H]2CC[C@H]1C[C@@H](CCOC(c1ccccc1)c1ccccc1)C2		56	260	15	54	12
CN1C2CCC1CC(CC(=O)NC(c1ccc(F)cc1)c1ccc(F)cc1)C2 (stereo not drawn)	3.4	1200	1800	69	20	60
Fc1ccc(C(OCCN2CCN(CCCc3ccccc3)CC2)c2ccc(F)cc2)cc1 [VANOXERINE]			4.3			0.073
Fc1ccc(C(OCC[C@H]2C[C@H]3CC[C@@H](C2)N3CCCc2ccccc2)c2ccc(F)cc2)cc1	19	170	78	0.079	4	0.43
CN1[C@@H]2CC[C@H]1C[C@@H](OC(c1ccccc1)c1ccccc1)C2 [BENZTROPINE]			130			18.5
c1ccc(CCCN2[C@@H]3CC[C@H]2C[C@@H](CCOC(c2ccccc2)c2ccccc2)C3)cc1	28	78	120	0.17	6	0.57
CN1C2CCC1CC(CCNC(c1ccccc1)c1ccccc1)C2 (stereo not drawn)	3.8	340	1100	43	11	14
CN1[C@@H]2CC[C@H]1C[C@@H](CCNC(c1ccc(F)cc1)c1ccc(F)cc1)C2		630	160	30	111	7.1

Reference: ChEMBL document CHEMBL1134268, “Synthesis and biological evaluation of tropane-like 1-[2-[bis(4-fluorophenyl)methoxy]ethyl]-4-(3-phenylpropyl)piperazine (GBR 12909) analogues” (J Med Chem, 2001)
